# ChEMBL document CHEMBL5046236, “Synthesis and structure-activity relationship study of new biaryl amide derivatives and their inhibitory effects against hepatitis C virus” (Eur J Med Chem, 2022)
# How the values were obtained:
# [1] = Selectivity index, ratio of CC50 for cytotoxicity against human Huh7.5 cells to EC50 for antiviral activity against Hepatitis C virus infected in human Huh7.5 cells; type: toxicity, cell-based; settings: read-out: Ratio CC50/EC50
# Huh-7.5 = assay: Cytotoxicity against human Huh7.5 cells assessed as inhibition of cell growth measured after 96 hrs by MTT assay; type: toxicity, cell-based; settings: huh-7.5, 96 h
# Method in brief: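 Huh7.5 cells in DMEM with 10% heat-inactivated FBS, seeded at 3.0 × 10⁴ cells/cm²; after 24 h, fresh medium with compound added (DMSO stocks, eight 1:5 serial dilutions).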
# Hepatitis C virus = assay: Antiviral activity against Hepatitis C virus infected in human Huh7.5 cells assessed as inhibition of viral replication incubated for 72 hrs by qRT-PCR analysis; type: functional, organism-based, Hepacivirus hominis; settings: Huh7.5, 72 h
# [2] = target: DNA dC->dU-editing enzyme APOBEC-3G (Homo sapiens) (UniProt Q9HC16); assay: Inhibition of Vif-mediated human A3G degradation in HEK-293T cells cotransfected with hA3G and Vif at 20 uM by western blot analysis relative to control; type: cell-based
# Method in brief: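 293T cells cotransfected with hA3G and Vif expression vectors, then treated with compounds at 20 μM; MG132 proteasome inhibitor as positive control, DMSO-treated cells as comparator for hA3G degradation.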
# DNA dC->dU-editing enzyme APOBEC-3G (Homo sapiens), sequence (Q9HC16 whole entry): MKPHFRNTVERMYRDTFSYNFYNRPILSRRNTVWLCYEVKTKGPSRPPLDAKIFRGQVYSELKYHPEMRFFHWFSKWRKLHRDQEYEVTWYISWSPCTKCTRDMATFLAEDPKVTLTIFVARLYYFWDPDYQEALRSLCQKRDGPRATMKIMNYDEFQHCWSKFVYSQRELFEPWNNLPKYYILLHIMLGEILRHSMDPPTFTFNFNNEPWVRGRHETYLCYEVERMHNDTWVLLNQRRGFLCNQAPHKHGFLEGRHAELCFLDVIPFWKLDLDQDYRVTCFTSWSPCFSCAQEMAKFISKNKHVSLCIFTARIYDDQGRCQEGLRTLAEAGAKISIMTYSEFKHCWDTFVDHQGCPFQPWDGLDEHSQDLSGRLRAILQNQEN
SMILES,selectivity ratio [1],CC50 (Huh-7.5) [µM],EC50 (Hepatitis C virus) [µM],inhibition [2] [%]
CCC(=O)Nc1cc(C(=O)Nc2ccc(CN3CCN(C)CC3)c(C(F)(F)F)c2)ccc1OCCCCl,36.3,7.87,0.22,–
CC(C)Oc1ccc(C(=O)Nc2ccc(CN3CCN(C)CC3)c(C(F)(F)F)c2)cc1[N+](=O)[O-],39,3.5,0.095,< 25
CCC(=O)Nc1cc(C(=O)Nc2ccc(N(C)C)cc2)ccc1OC,66,171,2.56,< 25
CN(C)C1CCN(Cc2ccc(NC(=O)c3ccc(OCCCCl)c([N+](=O)[O-])c3)cc2C(F)(F)F)C1 (centres undefined),113,5.8,0.051,–
CN(C)C1CCN(Cc2ccc(NC(=O)c3ccc(OCCCCl)c([N+](=O)[O-])c3)cc2C(F)(F)F)CC1,14,5.5,0.38,–
CN1CCN(Cc2ccc(NC(=O)c3ccc(OCCCCl)c(Cl)c3)cc2C(F)(F)F)CC1,7,4.1,0.58,–
CCC(=O)Nc1cc(C(=O)Nc2ccc(OC)cc2)ccc1OCCCN1CCOCC1,–,49.2,> 22.2,–
COc1ccc(NC(=O)c2ccc(OCCCN3CCN(C)CC3)c([N+](=O)[O-])c2)cc1,–,–,–,< 25
COc1ccc(NC(=O)c2ccc(OCCCN(C)C)c(N)c2)cc1,–,–,–,< 25
CCC(=O)Nc1cc(C(=O)Nn2c(C)nnc2S)ccc1OC,> 14,> 200,14.4,> 50
CCC(=O)Nc1cc(C(=O)Nc2ccc(CN3CCN(C)CC3)c(C(F)(F)F)c2)ccc1OC,24,35.3,1.48,> 50
CCC(=O)Nc1cc(C(=O)Nc2ccc(OC)cc2)ccc1OCCCN1CCN(C)CC1,9.4,126,13.5,> 50
CCC(=O)Nc1cc(C(=O)Nc2ccc(OC)cc2)ccc1OCCCN(C)C,–,154,> 22.2,> 50
O=C(Nc1ccc(CN2CCOCC2)c(C(F)(F)F)c1)c1ccc(OCCCCl)c([N+](=O)[O-])c1,19.3,6.1,0.315,–
CN1CCN(Cc2ccc(NC(=O)c3ccc(OCCCCl)c(S(N)(=O)=O)c3)cc2C(F)(F)F)CC1,6.2,5.47,1.14,–
COc1ccc(NC(=O)c2ccc(OC(C)C)c([N+](=O)[O-])c2)cc1,8,23.4,2.86,< 25
CC(C)Oc1ccc(C(=O)Nc2ccc(CN3CCN(C)CC3)c(C(F)(F)F)c2)cc1NC(=O)C(C)Br (centres undefined),27,8.7,0.32,–
CCOc1ccc(C(=O)Nc2ccc(OC)cc2)cc1NC(=O)CC,48,73.2,1.47,25
CN1CCN(Cc2ccc(NC(=O)c3ccc(OCCCCl)c(C(F)(F)F)c3)cc2C(F)(F)F)CC1,99.6,13.4,0.13,–
CC(C)Oc1ccc(C(=O)Nc2ccc(CN3CCN(C)CC3)c(C(F)(F)F)c2)cc1N,16,21.6,1.32,–
CC(C)Oc1ccc(C(=O)Nc2ccc(N(C)C)cc2)cc1NC(=O)C(C)Br (centres undefined),2,7.9,4.34,–
CC(C)Oc1ccc(C(=O)Nc2ccc(N(C)C)cc2)cc1[N+](=O)[O-],16,50,3.1,–
"COc1ccc2c(O[C@@H]3C[C@H]4C(=O)N[C@]5(C(=O)NS(=O)(=O)C6CC6)CC5/C=C\CCCCN(C)C(=O)[C@@H]4C3)cc(-c3nc(C(C)C)cs3)nc2c1C (single isomer, unassigned)",4760,38,0.008,–
CCCOc1ccc(C(=O)Nc2ccc(OC)cc2)cc1[N+](=O)[O-],–,–,–,< 25

SMILES,selectivity ratio [1],CC50 (Huh-7.5) [µM],EC50 (Hepatitis C virus) [µM],inhibition [2] [%]
CC1CCN(c2ccc(NC(=O)c3ccc(OCCCCl)c([N+](=O)[O-])c3)cn2)CC1,14.4,9.2,0.64,–
O=C(Nc1ccc(CN2CC(C(=O)O)C2)c(C(F)(F)F)c1)c1ccc(OCCCCl)c([N+](=O)[O-])c1,> 42,> 200,4.72,–
CCCOc1ccc(C(=O)Nc2ccc(OC)cc2)cc1NC(=O)CC,68,106,1.55,25
CC(C)Oc1ccc(C(=O)Nc2ccc(N(C)C)cc2)cc1N,10,72.1,7.41,–
CCC[C@H](NC(=O)[C@@H]1[C@H]2CCC[C@H]2CN1C(=O)[C@@H](NC(=O)[C@@H](NC(=O)c1cnccn1)C1CCCCC1)C(C)(C)C)C(=O)C(=O)NC1CC1,–,23.7,–,–
COc1ccc(NC(=O)c2ccc3c(c2)NCCO3)cc1,–,153,> 22.2,< 25
CN1CCN(Cc2ccc(NC(=O)c3ccc(OCCCCl)c(N)c3)cc2C(F)(F)F)CC1,10.9,12.9,1.18,–
COc1ccc(C(=O)Nc2ccc(N(C)C)cc2)cc1[N+](=O)[O-],22,88.2,4.07,> 50
COc1ccc(NC(=O)c2ccc(OCCCCl)c([N+](=O)[O-])c2)cc1,17,39.7,2.39,< 25
CCC(=O)Nc1cc(C(=O)Nc2ccc(N(C)C)cc2)ccc1OC(C)C,13,80.6,6.03,–
CC1CN(Cc2ccc(NC(=O)c3ccc(OCCCCl)c([N+](=O)[O-])c3)cc2C(F)(F)F)CC(C)O1 (centres undefined),13.3,2.3,0.174,–
CCC(=O)Nc1cc(C(=O)Nc2ccc(OC)cc2)ccc1OCCCCl,21,158,7.41,–
CN1CCN(Cc2ccc(NC(=O)c3ccc(OCCCCl)c([N+](=O)[O-])c3)cc2C#N)CC1,23,15.5,0.65,–
CN1CCN(Cc2ccc(NC(=O)c3ccc(OCCCCCCl)c([N+](=O)[O-])c3)cc2C(F)(F)F)CC1,36,2.14,0.06,–
CCC(=O)Nc1cc(C(=O)Nc2ccc(CN3CCN(C)CC3)c(C(F)(F)F)c2)ccc1OC(C)C,51,15.3,0.3,–
CN1CCN(Cc2ccc(NC(=O)c3ccc(OCCCl)c([N+](=O)[O-])c3)cc2C(F)(F)F)CC1,204,9.04,0.044,–
CCC(=O)Nc1cc(C(=O)Nc2ccc(N3CCN(C)CC3)cc2)ccc1OC,–,> 200,> 22.2,–
COc1ccc(NC(=O)c2ccc(OCCCN3CCN(C)CC3)c(N)c2)cc1,–,–,–,< 25
CN(C)C1CN(Cc2ccc(NC(=O)c3ccc(OCCCCl)c([N+](=O)[O-])c3)cc2C(F)(F)F)C1,371,7.8,0.021,–
CN1CCN(Cc2ccc(NC(=O)c3ccc(OCCCCl)c(F)c3)cc2C(F)(F)F)CC1,18.9,8.8,0.49,–
CCC(=O)Nc1cc(C(=O)Nc2ccc(CN3CCN(C)CC3)cc2)ccc1OC,–,> 200,> 22.2,25
CN1CCN(Cc2ccc(NC(=O)c3ccc(OCCCCCl)c([N+](=O)[O-])c3)cc2C(F)(F)F)CC1,37,3.74,0.1,–
COc1ccc(C(=O)Nc2cc(OC)c(OC)c(OC)c2)cc1NC(=O)C(C)Br (centres undefined),7,15,2.1,–
